Measurements from ChEMBL document CHEMBL2010768, “Optimization of Potent Inhibitors of P. falciparum Dihydroorotate Dehydrogenase for the Treatment of Malaria” (ACS Med Chem Lett, 2011).
Active and inactive are the calls of the source. No cut-off for these calls is given here.

Experiments:
Plasmodium falciparum [1] = test: Antiplasmodial activity against Plasmodium falciparum 3D7 infected in […] after 72 hrs by SYBR green assay; assay type: functional, organism-based; conditions: 3D7, 72 h
[2] = molecular target: Dihydroorotate dehydrogenase (quinone), mitochondrial (Homo sapiens, UniProt Q02127); test: Inhibition of human DHODH after 20 mins by 2,6-dichloroindophenol-reduction based assay
Chain of Dihydroorotate dehydrogenase (quinone), mitochondrial (Q02127 whole entry): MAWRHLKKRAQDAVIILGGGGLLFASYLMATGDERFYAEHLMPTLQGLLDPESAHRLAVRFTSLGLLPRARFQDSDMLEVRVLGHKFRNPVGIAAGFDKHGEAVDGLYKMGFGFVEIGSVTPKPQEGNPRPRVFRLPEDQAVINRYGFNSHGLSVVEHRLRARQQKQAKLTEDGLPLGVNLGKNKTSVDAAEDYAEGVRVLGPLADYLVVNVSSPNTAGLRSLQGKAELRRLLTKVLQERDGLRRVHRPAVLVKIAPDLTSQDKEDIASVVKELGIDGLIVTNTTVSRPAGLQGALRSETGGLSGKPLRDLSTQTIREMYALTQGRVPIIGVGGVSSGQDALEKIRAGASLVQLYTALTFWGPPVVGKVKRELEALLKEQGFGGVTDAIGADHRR

Plasmodium falciparum [3] = test: Antiplasmodial activity against Plasmodium falciparum Dd2 infected in […] after 72 hrs by SYBR green assay; assay type: functional, organism-based; conditions: Dd2, 72 h
[4] = molecular target: T1, Dihydroorotate dehydrogenase (Plasmodium falciparum, UniProt Q54A96); test: Inhibition of Plasmodium falciparum DHODH after 20 mins by 2,6-dichloroindophenol-reduction based assay
T1 sequence (Q54A96 whole entry): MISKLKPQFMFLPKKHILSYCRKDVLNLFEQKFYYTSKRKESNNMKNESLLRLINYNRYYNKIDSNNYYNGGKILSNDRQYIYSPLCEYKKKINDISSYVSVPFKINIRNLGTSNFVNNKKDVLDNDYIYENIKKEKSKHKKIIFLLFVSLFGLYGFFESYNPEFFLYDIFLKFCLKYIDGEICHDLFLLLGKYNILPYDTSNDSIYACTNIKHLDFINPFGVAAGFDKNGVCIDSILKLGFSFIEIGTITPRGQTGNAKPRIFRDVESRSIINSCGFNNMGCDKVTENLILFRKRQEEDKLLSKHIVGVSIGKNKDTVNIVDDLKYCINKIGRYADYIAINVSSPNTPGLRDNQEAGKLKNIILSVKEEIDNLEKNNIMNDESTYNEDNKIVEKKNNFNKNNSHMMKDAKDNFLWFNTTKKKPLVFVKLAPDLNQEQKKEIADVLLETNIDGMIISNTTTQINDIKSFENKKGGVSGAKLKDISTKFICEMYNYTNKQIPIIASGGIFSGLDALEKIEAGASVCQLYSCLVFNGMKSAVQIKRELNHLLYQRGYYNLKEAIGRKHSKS

[5] = Cytotoxicity against human RPTEC after 4 days by alamar blue assay; assay type: cell-based; conditions: RPTEC cells, read-out: LC50
Cytochrome P450 2C9 = Cytochrome P450 2C9 (Homo sapiens, UniProt P11712); test: Inhibition of human CYP2C9 using diclofenac as substrate after 10 mins by LC-MS/MS analysis; assay type: ADME
Chain of Cytochrome P450 2C9 (P11712 whole entry): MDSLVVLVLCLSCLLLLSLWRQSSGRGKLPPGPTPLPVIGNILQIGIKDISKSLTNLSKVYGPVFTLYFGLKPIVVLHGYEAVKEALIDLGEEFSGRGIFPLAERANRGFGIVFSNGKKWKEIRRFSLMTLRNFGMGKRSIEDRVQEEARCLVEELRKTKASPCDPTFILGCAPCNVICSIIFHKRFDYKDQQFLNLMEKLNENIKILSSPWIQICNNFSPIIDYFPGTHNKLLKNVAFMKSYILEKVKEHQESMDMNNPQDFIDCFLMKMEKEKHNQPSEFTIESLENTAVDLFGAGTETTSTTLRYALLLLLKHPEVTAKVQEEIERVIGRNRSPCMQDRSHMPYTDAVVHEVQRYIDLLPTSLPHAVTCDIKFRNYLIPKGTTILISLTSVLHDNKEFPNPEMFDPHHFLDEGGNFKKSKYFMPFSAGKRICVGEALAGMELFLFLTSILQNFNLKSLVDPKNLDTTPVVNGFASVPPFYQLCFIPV

[6] = Clearance in human liver microsomes by LC-MS/MS analysis; assay type: ADME, Microsome
How it was run: (§1)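 Liver microsome incubation. Predicted clearance is derived from a well-stirred model corrected for microsomal and protein binding.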

Cytochrome P450 2D6 = Cytochrome P450 2D6 (Homo sapiens, UniProt P10635); test: Inhibition of human CYP2D6 using bufuralol as substrate after 10 mins by LC-MS/MS analysis; assay type: ADME
Chain of Cytochrome P450 2D6 (P10635 whole entry): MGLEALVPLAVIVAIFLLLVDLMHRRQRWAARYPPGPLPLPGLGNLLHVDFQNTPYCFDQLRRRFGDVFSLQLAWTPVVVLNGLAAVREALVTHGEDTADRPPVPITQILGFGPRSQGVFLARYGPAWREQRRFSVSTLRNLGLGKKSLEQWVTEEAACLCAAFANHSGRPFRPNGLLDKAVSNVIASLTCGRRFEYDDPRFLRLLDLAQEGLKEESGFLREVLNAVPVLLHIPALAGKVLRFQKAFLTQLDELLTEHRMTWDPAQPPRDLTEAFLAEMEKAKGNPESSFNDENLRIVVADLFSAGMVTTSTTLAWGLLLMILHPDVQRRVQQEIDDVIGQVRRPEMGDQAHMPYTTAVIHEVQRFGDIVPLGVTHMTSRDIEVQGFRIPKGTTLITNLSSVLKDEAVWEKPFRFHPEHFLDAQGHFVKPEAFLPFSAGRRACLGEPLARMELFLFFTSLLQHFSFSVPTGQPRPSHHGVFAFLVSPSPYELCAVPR

Cytochrome P450 3A4 = Cytochrome P450 3A4 (Homo sapiens, UniProt P08684); test: Inhibition of human CYP3A4 using midazolam as substrate after 5 mins by LC-MS/MS analysis; assay type: ADME
Chain of Cytochrome P450 3A4 (P08684 whole entry): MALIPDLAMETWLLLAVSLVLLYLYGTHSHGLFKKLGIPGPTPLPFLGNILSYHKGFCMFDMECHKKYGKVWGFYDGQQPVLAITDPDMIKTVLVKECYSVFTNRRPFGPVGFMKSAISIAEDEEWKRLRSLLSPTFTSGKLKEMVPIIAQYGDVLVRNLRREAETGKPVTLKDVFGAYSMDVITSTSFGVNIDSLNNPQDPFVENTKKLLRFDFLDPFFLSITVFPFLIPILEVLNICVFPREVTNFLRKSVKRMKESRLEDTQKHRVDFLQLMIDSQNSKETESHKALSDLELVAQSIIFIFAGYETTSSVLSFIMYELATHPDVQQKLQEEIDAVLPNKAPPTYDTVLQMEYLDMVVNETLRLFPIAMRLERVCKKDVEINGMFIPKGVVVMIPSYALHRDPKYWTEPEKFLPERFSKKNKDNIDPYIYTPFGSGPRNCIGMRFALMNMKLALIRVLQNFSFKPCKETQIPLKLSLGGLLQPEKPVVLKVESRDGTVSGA

Cytochrome P450 2C19 = Cytochrome P450 2C19 (Homo sapiens, UniProt P33261); test: Inhibition of human CYP2C19 using S-mephenytoin as substrate after 45 mins by LC-MS/MS analysis; assay type: ADME
Chain of Cytochrome P450 2C19 (P33261 whole entry): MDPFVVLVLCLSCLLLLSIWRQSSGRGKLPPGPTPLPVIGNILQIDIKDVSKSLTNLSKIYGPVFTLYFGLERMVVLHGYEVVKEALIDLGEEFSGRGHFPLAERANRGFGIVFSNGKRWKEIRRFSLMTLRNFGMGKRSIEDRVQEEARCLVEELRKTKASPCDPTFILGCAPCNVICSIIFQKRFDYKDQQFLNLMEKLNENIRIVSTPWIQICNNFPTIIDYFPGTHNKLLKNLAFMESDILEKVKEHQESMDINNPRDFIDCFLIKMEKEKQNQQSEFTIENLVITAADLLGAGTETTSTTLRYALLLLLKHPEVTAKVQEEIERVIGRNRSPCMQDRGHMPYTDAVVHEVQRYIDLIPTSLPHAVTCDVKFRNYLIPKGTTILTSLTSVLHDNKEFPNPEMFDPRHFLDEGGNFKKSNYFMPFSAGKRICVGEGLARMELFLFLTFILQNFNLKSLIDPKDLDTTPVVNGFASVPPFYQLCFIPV

Plasmodium vivax = test: Inhibition of Plasmodium vivax DHODH after 20 mins by 2,6-dichloroindophenol-reduction based assay
Cytochrome P450 1A2 = molecular target: T2, Cytochrome P450 1A2 (Homo sapiens, UniProt P05177); test: Inhibition of human CYP1A2 using phenacetin as substrate after 10 mins by LC-MS/MS analysis; assay type: ADME
T2 sequence (P05177 whole entry): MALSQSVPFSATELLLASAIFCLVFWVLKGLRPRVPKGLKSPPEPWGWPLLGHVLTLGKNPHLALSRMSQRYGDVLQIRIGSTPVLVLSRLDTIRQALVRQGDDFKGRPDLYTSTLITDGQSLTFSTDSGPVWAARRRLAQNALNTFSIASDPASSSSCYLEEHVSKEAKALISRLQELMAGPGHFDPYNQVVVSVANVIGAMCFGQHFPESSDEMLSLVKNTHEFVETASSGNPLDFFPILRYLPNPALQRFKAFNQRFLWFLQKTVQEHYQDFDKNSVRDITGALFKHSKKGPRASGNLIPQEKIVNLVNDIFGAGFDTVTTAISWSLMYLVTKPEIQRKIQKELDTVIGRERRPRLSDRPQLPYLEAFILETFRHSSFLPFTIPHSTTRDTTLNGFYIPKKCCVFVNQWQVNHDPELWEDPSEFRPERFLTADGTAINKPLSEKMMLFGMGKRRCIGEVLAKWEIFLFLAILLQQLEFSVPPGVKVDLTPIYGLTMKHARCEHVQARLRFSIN

Plasmodium berghei = test: Inhibition of Plasmodium berghei DHODH after 20 mins by 2,6-dichloroindophenol-reduction based assay
[7] = Clearance in mouse liver microsomes by LC-MS/MS analysis; assay type: ADME, Microsome; how it was run: as §1
[8] = molecular target: Voltage-gated inwardly rectifying potassium channel KCNH2 (Homo sapiens, UniProt Q12809); test: Inhibition of human ERG expressed in CHOK1 cells by whole cell voltage clamp assay; assay type: cell-based, CHO-K1
Chain of Voltage-gated inwardly rectifying potassium channel KCNH2 (Q12809 whole entry): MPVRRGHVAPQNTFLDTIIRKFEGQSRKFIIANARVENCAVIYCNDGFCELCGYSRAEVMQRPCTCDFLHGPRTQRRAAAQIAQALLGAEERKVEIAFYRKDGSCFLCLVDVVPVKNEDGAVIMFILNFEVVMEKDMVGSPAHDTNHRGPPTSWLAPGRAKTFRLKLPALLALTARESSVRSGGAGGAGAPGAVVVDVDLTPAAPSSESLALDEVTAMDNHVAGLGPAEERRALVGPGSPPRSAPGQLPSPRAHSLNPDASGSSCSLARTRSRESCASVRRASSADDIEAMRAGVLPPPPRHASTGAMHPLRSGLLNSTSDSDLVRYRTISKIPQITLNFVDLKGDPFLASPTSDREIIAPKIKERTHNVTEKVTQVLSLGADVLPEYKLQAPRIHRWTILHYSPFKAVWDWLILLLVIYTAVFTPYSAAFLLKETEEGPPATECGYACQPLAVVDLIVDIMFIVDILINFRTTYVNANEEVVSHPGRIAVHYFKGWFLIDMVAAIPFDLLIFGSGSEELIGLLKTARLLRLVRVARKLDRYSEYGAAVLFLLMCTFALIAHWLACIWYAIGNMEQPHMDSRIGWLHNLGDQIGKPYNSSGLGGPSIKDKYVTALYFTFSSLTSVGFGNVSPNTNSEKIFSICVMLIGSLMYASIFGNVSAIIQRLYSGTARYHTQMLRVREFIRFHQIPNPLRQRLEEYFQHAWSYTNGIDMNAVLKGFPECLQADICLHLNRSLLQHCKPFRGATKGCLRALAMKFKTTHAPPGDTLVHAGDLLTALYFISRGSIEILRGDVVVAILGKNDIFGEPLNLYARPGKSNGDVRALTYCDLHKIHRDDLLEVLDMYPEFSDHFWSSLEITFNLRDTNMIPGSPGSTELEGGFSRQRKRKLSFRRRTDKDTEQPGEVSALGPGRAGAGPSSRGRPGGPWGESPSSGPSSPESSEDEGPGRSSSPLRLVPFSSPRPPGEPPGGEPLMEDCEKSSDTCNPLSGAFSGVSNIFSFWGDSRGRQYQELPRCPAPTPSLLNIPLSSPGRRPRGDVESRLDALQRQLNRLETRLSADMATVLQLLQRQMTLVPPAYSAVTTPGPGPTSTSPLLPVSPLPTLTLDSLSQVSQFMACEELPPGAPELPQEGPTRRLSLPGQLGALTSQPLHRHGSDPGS

For `CCCNC(=O)c1ccc(-n2cnc3ccccc32)s1`, which IC50 (Plasmodium falciparum [1]) is on record?
The IC50 was 470 nM.

And the IC50 [2]?
The IC50 was greater than 30000 nM.

What about the IC50 (Plasmodium falciparum [3]) of the same compound?
The IC50 was 1100 nM.

What about the IC50 [4] of the same compound?
The IC50 was 700 nM.

What about the CC50 at 96 h [5] of the same compound?
Its CC50 at 96 h is greater than 62000 nM.

For `CCCc1nc2ccccc2n1-c1ccc(C(=O)NC2CC2)s1`, which IC50 (Plasmodium falciparum [1]) is on record?
The IC50 was 390 nM.

What about the IC50 [2] of the same compound?
The IC50 was 15100 nM.

And the IC50 (Plasmodium falciparum [3])?
Its IC50 is 630 nM.

What about the IC50 [4] of the same compound?
The IC50 was 180 nM.

And the CC50 at 96 h [5]?
The CC50 at 96 h was greater than 62000 nM.

Which results are given for `Cc1nc2c(OC(F)F)cccc2n1-c1ccc(C(=O)NC2CC2)s1`?
IC50 (Plasmodium falciparum [1]): 19 nM; IC50 [2]: > 30000 nM; IC50 (Cytochrome P450 2C9): > 10000 nM; CLhep predicted [6]: 4 mL/min/kg; IC50 (Cytochrome P450 2D6): > 10000 nM; IC50 (Cytochrome P450 3A4): > 10000 nM; IC50 (Cytochrome P450 2C19): > 10000 nM; IC50 (Plasmodium falciparum [3]): 26 nM; IC50 [4]: 44 nM; inhibition (Plasmodium vivax): Active; IC50 (Cytochrome P450 1A2): > 10000 nM; inhibition (Plasmodium berghei): Active; CLhep predicted [7]: 33 mL/min/kg; IC50 [8]: 28800 nM
